Assay results reported in ChEMBL document CHEMBL2062414, “Selected chromone derivatives as inhibitors of monoamine oxidase” (Bioorg Med Chem Lett, 2012).

Key:
[1] = target: T1, Amine oxidase [flavin-containing] B (Homo sapiens, UniProt P27338); experiment: Inhibition of recombinant human MAO-B assessed as inhibition of kynuramine to 4-hydroxyquinoline conversion after 20 mins by fluorometry
T1 sequence (P27338 whole entry): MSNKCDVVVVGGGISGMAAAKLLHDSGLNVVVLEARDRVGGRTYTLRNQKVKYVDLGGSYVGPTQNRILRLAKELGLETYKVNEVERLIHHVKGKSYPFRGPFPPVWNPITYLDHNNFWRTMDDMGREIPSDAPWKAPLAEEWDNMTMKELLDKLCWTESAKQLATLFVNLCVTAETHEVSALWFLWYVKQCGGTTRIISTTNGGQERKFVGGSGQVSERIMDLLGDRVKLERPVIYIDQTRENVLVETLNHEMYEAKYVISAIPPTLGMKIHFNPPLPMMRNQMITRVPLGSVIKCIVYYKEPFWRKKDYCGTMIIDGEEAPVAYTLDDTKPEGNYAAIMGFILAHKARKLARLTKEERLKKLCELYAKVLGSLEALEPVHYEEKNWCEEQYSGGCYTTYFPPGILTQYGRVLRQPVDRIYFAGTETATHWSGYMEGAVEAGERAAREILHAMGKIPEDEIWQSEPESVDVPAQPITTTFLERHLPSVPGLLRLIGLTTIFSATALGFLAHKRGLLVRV

[2] = species on record: Homo sapiens; experiment: Selectivity ratio of IC50 for recombinant human MAO-A to IC50 for recombinant human MAO-B
Procedure, shortened: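 This is a selectivity index for MAO-B, computed as IC50(MAO-A)/IC50(MAO-B). Both IC50s were measured fluorometrically on recombinant human enzymes as kynuramine conversion to 4-hydroxyquinoline, in triplicate.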

[3] = target: T2, Amine oxidase [flavin-containing] A (Homo sapiens, UniProt P21397); experiment: Inhibition of recombinant human MAO-A assessed as inhibition of kynuramine to 4-hydroxyquinoline conversion after 20 mins by fluorometry
T2 sequence (P21397 whole entry): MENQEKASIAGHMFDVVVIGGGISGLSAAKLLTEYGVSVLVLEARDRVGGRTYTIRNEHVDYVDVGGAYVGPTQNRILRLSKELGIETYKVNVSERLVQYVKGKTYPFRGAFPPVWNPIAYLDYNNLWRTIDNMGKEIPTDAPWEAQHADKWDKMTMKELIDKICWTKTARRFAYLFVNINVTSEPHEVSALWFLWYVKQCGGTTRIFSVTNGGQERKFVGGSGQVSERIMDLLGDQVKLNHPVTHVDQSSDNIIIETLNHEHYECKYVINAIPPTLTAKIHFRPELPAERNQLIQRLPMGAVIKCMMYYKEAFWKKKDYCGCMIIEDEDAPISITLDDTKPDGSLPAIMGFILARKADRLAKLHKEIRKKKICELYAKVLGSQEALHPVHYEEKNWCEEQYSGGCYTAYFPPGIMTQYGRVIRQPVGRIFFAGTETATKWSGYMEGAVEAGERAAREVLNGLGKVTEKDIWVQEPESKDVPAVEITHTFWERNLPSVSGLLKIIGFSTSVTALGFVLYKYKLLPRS
Procedure, shortened: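 Recombinant human MAO-A was incubated with the mixed MAO-A/B substrate kynuramine. Activity was read fluorometrically as formation of 4-hydroxyquinoline. IC50 values are given as mean ± SD of triplicate determinations.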

[4] = target: T1, Amine oxidase [flavin-containing] B; experiment: Reversible inhibition of recombinant human MAO-B assessed as recovered enzyme activity measuring residual rate of 4-hydroxyquinoline formation at 10 times IC50 preincubated for 30 mins followed by dilution to 0.1 time IC50 measured after 20 mins

Structure (SMILES) | IC50 [1] [µM] | Ratio IC50 [2] | IC50 [3] [µM] | Activity [4] [%]
O=Cc1coc2ccccc2c1=O | 23.5 | 1 | 28.9 | 
O=c1ccoc2cccc(OCc3ccccc3)c12 | 8.03 | 18 | 143 | 
COC(=O)c1coc2ccc(OCc3cccc(Br)c3)cc2c1=O | 0.0774 | 83 | 6.46 | 
O=C1CC(O)Oc2cccc(OCc3ccc(Br)cc3)c21 (centres undefined) | 44.8 | 1.4 | 60.6 | 
O=Cc1coc2ccc(OCc3cccc(Br)c3)cc2c1=O | 0.0037 | 595 | 2.2 | 
O=C1CC(O)Oc2ccc(OCc3cccc(Br)c3)cc21 (centres undefined) |  |  | 1.53 | 68
O=c1ccoc2ccccc12 [CHROMONE] | 54.9 | 1 | 39.9 | 
O=c1ccoc2cccc(OCc3ccc(Br)cc3)c12 | 4.34 | 12 | 52.9 | 

More lines, now with the values ahead:

IC50 [1] [µM] | Ratio IC50 [2] | IC50 [3] [µM] | Activity [4] [%] | Structure (SMILES)
 | 3950 |  | 68 | CC(=O)c1ccc(OCc2cccc(Br)c2)cc1O
0.0028 | 371 | 1.04 | 68 | O=C(O)c1coc2ccc(OCc3cccc(Br)c3)cc2c1=O
 | 17 |  |  | CC(=O)c1c(O)cccc1OCc1cccc(Br)c1
 | 17 |  |  | CC(=O)c1cc(OCc2ccc(Br)cc2)ccc1O
 | 53 |  |  | CC(=O)c1c(O)cccc1OCc1ccc(Br)cc1
 | 569 |  |  | CC(=O)c1ccc(OCc2ccc(Br)cc2)cc1O
 | 34 |  |  | CC(=O)c1cc(OCc2cccc(Br)c2)ccc1O
